What was measured:
Rattus norvegicus [1] = experiment: Change in diastolic blood pressure after iv administration of 2.5 ug/kg in anesthetized rats
Rattus norvegicus [2] = experiment: Maximum rate of rise of the left ventricular isovolumetric pressure was measured after iv administration of 2.5 mg/kg in anesthetized rats; ratio given for dP/dt; assay type: functional, Heart left ventricle
Rattus norvegicus [3] = experiment: Change in systolic blood pressure after iv administration of 2.5 mg/kg in anesthetized rats; assay type: functional, Artery
Rattus norvegicus [4] = experiment: Change in heart rate after iv administration of 2.5 ug/kg in anesthetized rats
Rattus norvegicus [5] = experiment: Change in systolic blood pressure after iv administration of 1 mg/kg in anesthetized rats; assay type: functional, Artery
Rattus norvegicus [6] = experiment: Change in diastolic blood pressure after iv administration of 1 mg/kg in anesthetized rats; assay type: functional, Artery
Rattus norvegicus [7] = experiment: Maximum rate of rise of the left ventricular isovolumetric pressure was measured after iv administration of 1 mg/kg in anesthetized rats; assay type: functional, Heart left ventricle
Rattus norvegicus [8] = experiment: Change in heart rate after iv administration of 1 mg/kg in anesthetized rats; assay type: functional
Rattus norvegicus [9] = experiment: Change in systolic blood pressure after iv administration of 25 uM/kg in anesthetized rats; assay type: functional, Artery
Outline: (§1)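 Doses were 4.12 µM/kg (two agents), guanethidine 25, clonidine 0.108, hexamethonium 12, reserpine 8, papaverine 5 and histamine […]. Peak changes in systolic BP or HR were recorded.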

Rattus norvegicus [10] = experiment: Maximum rate of rise of the left ventricular isovolumetric pressure was measured after iv administration of 25 uM/kg in anesthetized rats; ratio given for dP/dt; assay type: functional, Heart left ventricle
Rattus norvegicus [11] = experiment: Change in diastolic blood pressure after iv administration of 25 uM/kg in anesthetized rats; assay type: functional, Artery
Rattus norvegicus [12] = experiment: Change in heart rate after iv administration of 25 uM/kg in anesthetized rats; assay type: functional
Rattus norvegicus [13] = experiment: Change in heart rate after iv administration of 12 uM/kg in anesthetized rats; assay type: functional
Rattus norvegicus [14] = experiment: Change in systolic blood pressure after iv administration of 12 uM/kg in anesthetized rats; assay type: functional, Artery
Outline: as §1

Rattus norvegicus [15] = experiment: Change in diastolic blood pressure after iv administration of 12 uM/kg in anesthetized rats; assay type: functional, Artery
Rattus norvegicus [16] = experiment: Maximum rate of rise of the left ventricular isovolumetric pressure was measured after iv administration of 12 uM/kg in anesthetized rats; assay type: functional, Heart left ventricle
Rattus norvegicus [17] = experiment: Change in systolic blood pressure after iv administration of 0.625 ug/kg in anesthetized rats
Rattus norvegicus [18] = experiment: Maximum rate of rise of the left ventricular isovolumetric pressure was measured after iv administration of 0.625 mg/kg in anesthetized rats; assay type: functional, Heart left ventricle
Rattus norvegicus [19] = experiment: Change in heart rate after iv administration of 0.625 ug/kg in anesthetized rats
Rattus norvegicus [20] = experiment: Change in diastolic blood pressure after iv administration of 0.625 mg/kg in anesthetized rats; assay type: functional, Artery
Rattus norvegicus [21] = experiment: Maximum rate of rise of the left ventricular isovolumetric pressure was measured after iv administration of 5 uM/kg in anesthetized rats; ratio given for dP/dt; assay type: functional, Heart left ventricle
Rattus norvegicus [22] = experiment: Change in systolic blood pressure after iv administration of 5 uM/kg in anesthetized rats; assay type: functional, Artery
Rattus norvegicus [23] = experiment: Change in heart rate after iv administration of 5 uM/kg in anesthetized rats; assay type: functional
Outline: as §1

Rattus norvegicus [24] = experiment: Change in diastolic blood pressure after iv administration of 5 uM/kg in anesthetized rats; assay type: functional, Artery
Rattus norvegicus [25] = experiment: Maximum rate of rise of the left ventricular isovolumetric pressure was measured after iv administration of 8 uM/kg in anesthetized rats; ratio given for dP/dt; assay type: functional, Heart left ventricle
Rattus norvegicus [26] = experiment: Change in diastolic blood pressure after iv administration of 8 uM/kg in anesthetized rats; assay type: functional, Artery
Rattus norvegicus [27] = experiment: Change in systolic blood pressure after iv administration of 8 uM/kg in anesthetized rats; assay type: functional, Artery
Rattus norvegicus [28] = experiment: Change in heart rate after iv administration of 8 uM/kg in anesthetized rats; assay type: functional
Outline: as §1

CC(=O)OCC[N+](C)(C)C [ACETYLCHOLINE]
BP (Rattus norvegicus [1]): -31 mmHg | dP/dt (Rattus norvegicus [2]): -4451 mmHg s-1 | BP (Rattus norvegicus [3]): -25 mmHg | Heart rate (Rattus norvegicus [4]): -27 beats min-1

CNC[C@H](O)c1ccc(O)c(O)c1 [EPINEPHRINE]
BP (Rattus norvegicus [5]): 25 mmHg | BP (Rattus norvegicus [6]): 16 mmHg | dP/dt (Rattus norvegicus [7]): 8416 mmHg s-1 | Heart rate (Rattus norvegicus [8]): 41 beats min-1

N=C(N)NCCN1CCCCCCC1 [GUANETHIDINE]
BP (Rattus norvegicus [9]): -29 mmHg | dP/dt (Rattus norvegicus [10]): -1090 mmHg s-1 | BP (Rattus norvegicus [11]): -22 mmHg | Heart rate (Rattus norvegicus [12]): -24 beats min-1

C[N+](C)(C)CCCCCC[N+](C)(C)C.[Cl-].[Cl-] [HEXAMETHONIUM CHLORIDE]
Heart rate (Rattus norvegicus [13]): -46 beats min-1 | BP (Rattus norvegicus [14]): -48 mmHg | BP (Rattus norvegicus [15]): -40 mmHg | dP/dt (Rattus norvegicus [16]): -4421 mmHg s-1

CC(C)NCC(O)c1ccc(O)c(O)c1 (configuration not stated) [ISOPROTERENOL]
BP (Rattus norvegicus [17]): -20 mmHg | dP/dt (Rattus norvegicus [18]): 9844 mmHg s-1 | Heart rate (Rattus norvegicus [19]): 46 beats min-1 | BP (Rattus norvegicus [20]): -31 mmHg

NC[C@H](O)c1ccc(O)c(O)c1 [NOREPINEPHRINE]
BP (Rattus norvegicus [5]): 43 mmHg | BP (Rattus norvegicus [6]): 25 mmHg | dP/dt (Rattus norvegicus [7]): 5564 mmHg s-1 | Heart rate (Rattus norvegicus [8]): 28 beats min-1

COc1ccc(Cc2nccc3cc(OC)c(OC)cc23)cc1OC [PAPAVERINE]
dP/dt (Rattus norvegicus [21]): -1204 mmHg s-1 | BP (Rattus norvegicus [22]): -20 mmHg | Heart rate (Rattus norvegicus [23]): -18 beats min-1 | BP (Rattus norvegicus [24]): -15 mmHg

COC(=O)[C@H]1[C@H]2C[C@@H]3c4[nH]c5cc(OC)ccc5c4CCN3C[C@H]2C[C@@H](OC(=O)c2cc(OC)c(OC)c(OC)c2)[C@@H]1OC [RESERPINE]
dP/dt (Rattus norvegicus [25]): -1438 mmHg s-1 | BP (Rattus norvegicus [26]): -29 mmHg | BP (Rattus norvegicus [27]): -35 mmHg | Heart rate (Rattus norvegicus [28]): -51 beats min-1

Reference: ChEMBL document CHEMBL1132342, “Novel hypotensive agents from Verbesina caracasana. 6. Synthesis and pharmacology of caracasandiamide” (1999)
